# Most compounds without a hit are left out; they make up all but 3.5% or so of the library.
# RGS4 act = RGS4 potentiation or activation; HEK293 M3R/inducible RGS4, carbachol calcium flux Fluo4; active compounds read low; B-score at 10 µM; actives 0.92% (n = 310,000); AID 463111;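 active means B-score of the integrated calcium signal more than 4 SD below the library mean, with starting fluorescence not abnormally high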;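 further: negative B-score means reduced calcium response which marks RGS4 activation or potentiation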
#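 Reagent: ECmax carbachol challenge; Test system: M3R-expressing HEK293 line, RGS4 induced by doxycycline; Schedule: overnight RGS4 induction, 30 min dye load 37 °C, 20 min compound RT; Detection: calcium dye Fluo4 fluorescence; Read-out: Agonist-evoked peak-minus-minimum fluorescence over baseline, integrated ratio, B score.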
# MrgX1 ag = human MrgX1 receptor agonism, primary screen; Q96LB2; MrgX1-HEK293 cells, Fluo-4 calcium fluorescence, agonist mode; active compounds read high; B-score at 10 µM; actives 0.44% (n = 310,000); AID 588627;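 active means calcium response B-score plate-corrected fluorescence ratio at least 3 library SD, with starting fluorescence B-score inside 5 SD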
# Target sequence (Q96LB2 whole entry, looked up): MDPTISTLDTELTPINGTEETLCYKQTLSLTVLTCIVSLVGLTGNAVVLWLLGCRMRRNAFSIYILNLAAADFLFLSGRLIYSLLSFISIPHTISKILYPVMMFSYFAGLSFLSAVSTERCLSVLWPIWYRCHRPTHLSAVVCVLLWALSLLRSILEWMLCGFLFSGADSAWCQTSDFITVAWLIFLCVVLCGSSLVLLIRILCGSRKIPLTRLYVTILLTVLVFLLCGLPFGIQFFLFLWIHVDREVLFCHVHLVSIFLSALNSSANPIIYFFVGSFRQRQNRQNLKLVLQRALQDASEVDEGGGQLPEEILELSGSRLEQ
#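 Material: MrgX1-expressing HEK293 cells; input: 15,000 cells per well; doses: test compound given as first of three sequential additions; schedule: overnight plating before 1 h dye loading; technique: Fluo-4 NW calcium-flux fluorescence, kinetic read; evaluation: baseline-normalised fluorescence change ratio, B-scored; control set: plate-wise positive and negative controls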
# MrgX1 antagonist = antagonists of human MrgX1 receptor; actives 1.3% (n = 310,000); Q96LB2; B-score at 10 µM; MRGX1-HEK293 calcium flux, Fluo-4, BAM8-22 antagonism; active compounds read low;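 active means calcium-response B-score plate-corrected more than 3 library SD below zero, starting fluorescence within 5 deviations, no agonist response on first addition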;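 further: peak minus trough fluorescence over baseline after final BAM8-22 challenge near maximal dose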
# RGS4 block = inhibitors of human RGS4; P49798; HEK293 M3R/RGS4 inducible, Fluo-4 calcium flux; active compounds read high; triggered by carbachol at its EC20; B-score at 10 µM; actives 0.45% (n = 310,000); AID 463165;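 active means B-score, a plate-corrected calcium signal, over three deviations above library mean, with baseline fluorescence within five deviations of library mean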;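 further: RGS4 expression induced by doxycycline in cells with stable M3 receptor; B-score is computed from the integrated fluorescence ratio over baseline after carbachol; higher B-score means a larger calcium signal and so more RGS4 inhibition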
# Target sequence (P49798 whole entry, looked up): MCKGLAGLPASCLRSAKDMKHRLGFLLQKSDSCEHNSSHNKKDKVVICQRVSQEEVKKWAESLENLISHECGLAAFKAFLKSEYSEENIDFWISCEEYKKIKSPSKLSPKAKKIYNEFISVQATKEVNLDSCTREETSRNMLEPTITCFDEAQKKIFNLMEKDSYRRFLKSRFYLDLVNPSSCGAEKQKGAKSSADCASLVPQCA
# MrgX1 allo act = human MrgX1 positive allosteric modulation, primary screen; Q96LB2; MrgX1-HEK293, Fluo-4 calcium flux, FDSS; active compounds read high; B-score at 10 µM; actives 0.63% (n = 310,000); AID 588675;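 active means plate-corrected calcium response at least 3 library SD above typical, normal starting fluorescence, not activating the receptor alone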;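 further: compound read alongside a low EC10 to EC30 dose of BAM8-22 agonist; peak minus trough fluorescence over baseline measured at the second addition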
# MrgX1 antag conf = human MrgX1 receptor antagonism, re-confirmation screen. shares compounds with MrgX1 antagonist. MrgX1-HEK293, BAM8-22 calcium flux, Fluo-4; active compounds read low. remaining BAM8-22 calcium response % of control (active compounds read low), % at 10 µM. actives 19% (n = 2,300). AID 602420;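 active means remaining agonist calcium response no higher than 100% minus 3 SD of agonist-only control wells, with starting fluorescence near control levels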;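 further: agonist BAM8-22 given at a near maximal EC90 to ECmax level; peak minus minimum fluorescence divided by baseline after agonist addition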
# HEK293 Ca flux = counter-screen for MrgX1 antagonists: effect in parental HEK293 cells; AID 624111; shares compounds with MrgX1 antagonist; Fluo-4 calcium fluorescence, FDSS; fluorescence ratio F(max-min)/F0 at 10 µM; actives 2% (n = 4,000);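 active means duplicate-averaged calcium fluorescence ratio at least three times the standard deviation of buffer wells, a nonspecific response in parental cells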
# HEK293 Ca counter = activity in parental HEK293 cells without MrgX1; fluorescence ratio F(max-min)/F0 at 10 µM; actives 0.4% (n = 4,000); parental HEK293 calcium flux, Fluo-4 fluorescence ratio; active compounds read high; AID 624114; shares compounds with MrgX1 antagonist;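 active means calcium fluorescence ratio, averaged over duplicates, at least 3 SD of the buffer-well ratio, meaning a nonspecific response in receptor-free cells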;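 further: untransfected parental HEK293 lacking MrgX1 used as counterscreen for MrgX1 allosteric activators; fluorescence change taken during the second addition on a kinetic imager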
# HEK293 Ca cntr2 = counter-screen for MrgX1 activators: effect in parental HEK293 cells. shares compounds with MrgX1 antagonist. actives 8.7% (n = 4,000). fluorescence ratio F(max-min)/F0 at 10 µM. Fluo-4 calcium fluorescence (FDSS); active compounds read high;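 active means calcium fluorescence ratio at least three times the spread of buffer wells, meaning a non-specific response in parental cells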
# Active calls of the source: *; i = inactive; / = no result given.
SMILES,RGS4 act,MrgX1 ag,MrgX1 antagonist,RGS4 block,MrgX1 allo act,MrgX1 antag conf,HEK293 Ca flux,HEK293 Ca counter,HEK293 Ca cntr2
O=C(NCCC1=CCCCC1)N[C@@H](Cc1ccccc1)C(=O)O,i,i,-9.7*,i,i,i,i,i,i
O=C(Nc1ccc(F)c(Cl)c1)Nc1cnccn1,i,i,-6.2*,i,i,i,i,i,i
NNc1nc(Nc2ccccc2)nc(Nc2ccccc2)n1,i,i,i,i,i,/,/,/,/
COc1ccc(-c2noc(CNC(=O)c3ccoc3C)n2)cc1,i,i,i,i,i,/,/,/,/
CC(=O)c1ccc(-c2cc([C@H]3[C@H]4C=CC[C@@H](C)[C@@H]4C(=O)N3Cc3ccccc3)ccc2F)cc1,i,i,i,i,i,/,/,/,/
O=C(NC(=S)NCc1ccccc1)c1cccs1,i,i,i,i,i,/,/,/,/
COc1ccccc1NS(=O)(=O)c1cc(NC(=O)C(C)(C)C)ccc1N1CCOCC1,i,i,-4.6*,i,i,82%*,i,i,i
CCn1c(C)c(C(C)=O)c(N2CCN(c3ccccc3)CC2)nc1=S,i,i,-8.9*,i,i,i,i,i,i
O=C1CC(N2CCN(Cc3ccccc3)CC2)C(=O)N1CCc1ccccc1 (stereo not drawn),i,i,-5.4*,i,i,i,i,i,i
O=C(CSc1nnc2ccc(-c3ccccn3)nn12)NCCc1ccccc1,i,i,-13*,i,i,84%*,i,i,i
COCC(C)n1c(SCC(=O)NCCC2=CCCCC2)nc2ccccc2c1=O (stereo not drawn),i,i,-6.6*,i,i,i,i,i,i
COc1ccc(C2=NOC(C)(c3nnc(-c4ccncc4)o3)C2)cc1 (stereo not drawn),i,i,i,i,i,/,/,/,/
COc1ccc(OC)c(/C=C2\SC(=S)N(Cc3cccnc3)C2=O)c1,i,i,i,i,i,/,/,/,/
O=C(NCC(c1ccco1)N1CCc2ccccc2C1)C(=O)Nc1ccc(F)cc1F (stereo not drawn),i,i,-5.8*,i,i,i,i,i,i
CCCCc1cc(=O)oc2c(C)c(OCC(=O)N3C[C@H]4C[C@@H](C3)c3cccc(=O)n3C4)ccc12,i,i,i,i,i,/,/,/,/
Cc1ccc(S(=O)(=O)N2CCC(C(=O)N3CCC(C(=O)NCc4cccnc4)CC3)CC2)cc1,i,i,-6.6*,i,i,85%*,i,i,i
N#Cc1c2ccc(OCC(=O)NCc3ccco3)cc2n2ccccc12,i,i,i,i,i,/,/,/,/
COc1ccccc1C1C(C#N)=C(N)N(N(C)C)C2=C1C(=O)CC(C)(C)C2 (stereo not drawn),i,i,i,i,i,/,/,/,/
O=C(Cc1ccc(Cl)cc1)Nc1ccc(N2CCCC2)cc1,/,i,-5.3*,/,i,i,i,i,i
Cc1c(C(=O)N2CCN(c3ccccc3)CC2)sc2ncnc(N3CCC(C)CC3)c12,i,i,i,i,i,/,/,/,/
Cc1nc(Cl)c(C(=O)NC(C)(C)C)c(C)c1Cl,i,i,-9.4*,i,i,i,i,i,i
COc1ccc(OC)c(S(=O)(=O)NCCS(=O)(=O)N2CCN(c3ccccc3)CC2)c1,i,i,i,i,i,/,/,/,/
O=C(COC(=O)C(O)c1ccccc1)NC12CC3CC(CC(C3)C1)C2 (stereo not drawn),i,i,i,i,i,/,/,/,/
O=c1c2oc3nc4c(cc3c2ncn1CCCc1ccccc1)CCCC4,i,i,i,i,i,/,/,/,/
O=C(Nc1nnc(C2=COCCO2)o1)c1cccc([N+](=O)[O-])c1,i,i,i,i,i,/,/,/,/
SMILES,RGS4 act,MrgX1 ag,MrgX1 antagonist,RGS4 block,MrgX1 allo act,MrgX1 antag conf,HEK293 Ca flux,HEK293 Ca counter,HEK293 Ca cntr2
CC(C)/C=C(/C(=O)c1ccc(Cl)cc1Cl)n1cncn1,i,i,i,i,i,/,/,/,/
CCOC(=O)CC1(NC(=O)c2cc(COc3cccc(OC)c3)on2)CCCCC1,i,i,i,i,i,/,/,/,/
COc1ccc(CNc2nc3nc(C)c(Cl)c(=O)n3[nH]2)cc1OC,i,i,-5.9*,i,i,i,i,i,i
COc1ccc(C(=O)C2CCCN(Cc3c(O)cccc3OC)C2)cc1OC (stereo not drawn),i,i,i,i,i,/,/,/,/
CCN=C1SC(C(=O)Nc2ccc(OC)cc2)CC(=O)N1CC (stereo not drawn),i,i,i,i,i,/,/,/,/
COc1ccccc1NC(=O)C1=C(C)Nc2nc(-c3cccs3)nn2C1c1cccnc1 (stereo not drawn),i,i,-5.2*,i,i,i,i,i,i
Cn1cc(S(=O)(=O)CC(=O)Nc2ccc(Br)cc2)c2ccccc21,i,i,-6.1*,i,i,i,i,i,i
O=C(NCCc1cn2ccsc2n1)c1cccs1,i,i,-6.3*,i,i,i,i,i,i
CO[C@H]1O[C@H](CBr)[C@@H](OC(=O)c2ccccc2)[C@H](O)[C@H]1O,i,i,i,i,i,/,/,/,/
CCOC(=O)c1c(C)[nH]c(C)c1S(=O)(=O)N(C)CC(=O)Nc1cc(C)ccc1OC,i,i,-9.1*,i,i,i,i,i,i
Cc1ccc(OCC(=O)O/N=C(\N)c2ccncc2)c(C)c1,i,i,i,i,i,/,/,/,/
Cc1ccccc1CN1CCN(S(=O)(=O)c2cccs2)CC1,i,i,-4.6*,i,i,i,i,i,i
CCN1CCN(CC(=O)N2c3ccccc3Sc3ccccc32)CC1,i,i,-5.1*,i,i,i,i,i,i
COc1ccc(Cc2nnc(NS(C)(=O)=O)s2)cc1,i,i,-6.4*,i,i,i,i,i,i
Nc1nnnn1/N=C/c1ccccc1OCc1ccc(Cl)cc1,i,i,i,i,i,/,/,/,/
Cc1ccnc(NC(=O)C2CC(=O)N(c3ccc4c(c3)OCCO4)C2)c1 (stereo not drawn),i,i,i,i,i,/,/,/,/
CCOc1ccc(C(=O)CCC(=O)Nc2ccc(C)cn2)cc1,i,i,-5.7*,i,i,81%*,i,i,i
CCn1c(NC(=O)/C=C/c2ccc(F)cc2)nc2ccccc21,i,i,i,i,i,/,/,/,/
